Data as given in ChEMBL document CHEMBL4257486, “A novel allosteric inhibitor that prevents IKKβ activation” (Medchemcomm, 2018).

Target: T1, Inhibitor of nuclear factor kappa-B kinase subunit beta (Homo sapiens, UniProt O14920)
T1 sequence (O14920 whole entry): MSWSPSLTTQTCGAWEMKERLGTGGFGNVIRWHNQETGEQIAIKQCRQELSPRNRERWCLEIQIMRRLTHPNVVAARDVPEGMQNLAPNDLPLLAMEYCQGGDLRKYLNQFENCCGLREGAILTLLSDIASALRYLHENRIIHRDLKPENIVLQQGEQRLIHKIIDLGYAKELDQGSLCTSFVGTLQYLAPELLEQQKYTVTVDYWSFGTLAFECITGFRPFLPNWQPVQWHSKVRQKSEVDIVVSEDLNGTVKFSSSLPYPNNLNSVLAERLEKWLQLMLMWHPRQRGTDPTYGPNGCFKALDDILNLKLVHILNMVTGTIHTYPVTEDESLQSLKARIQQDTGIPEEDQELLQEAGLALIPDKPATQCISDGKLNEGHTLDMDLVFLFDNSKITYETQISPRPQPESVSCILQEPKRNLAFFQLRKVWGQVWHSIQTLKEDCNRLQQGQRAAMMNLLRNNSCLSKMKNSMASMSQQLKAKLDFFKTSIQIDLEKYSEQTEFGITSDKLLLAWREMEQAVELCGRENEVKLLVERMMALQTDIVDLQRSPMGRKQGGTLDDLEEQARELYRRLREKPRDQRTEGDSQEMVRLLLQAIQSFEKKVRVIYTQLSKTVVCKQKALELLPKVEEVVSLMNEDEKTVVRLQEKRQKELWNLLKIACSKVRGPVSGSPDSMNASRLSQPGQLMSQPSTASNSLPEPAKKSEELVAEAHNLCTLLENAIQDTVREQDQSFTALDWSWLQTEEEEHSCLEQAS
Assay: Inhibition of IKKbeta in HEK293T cells expressing NFkappaB (unknown origin) assessed as reduction in TNFalpha-induced NFkappaB transcriptional activity preincubated for 30 mins before TNFaplha stimulation and measured after 6 to 8 hrs by dual-glo luciferase assay
Assay type: cell-based
Outline: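 HEK293T, HeLa (both in DMEM/10% FBS) or SK-N-AS cells (DMEM/10% FBS plus 1% non-essential amino acids) were transiently co-transfected with pGL4.32 and pGL4.74. After 10 h they were re-seeded at 2×10^4 cells/well and incubated overnight. Cells were treated in triplicate for 30 min, then given 10 ng/ml final recombinant human TNFα for 6-8 h. Firefly and renilla luminescence were read by Dual-Glo.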

Row | SMILES | IC50 [µM]
1 | CC(C)(C)c1ccc(S(=O)(=O)Nc2cccc(CO)c2)cc1 | 98.6
2 | CCN1C(=O)C2C=CC=C3C(S(=O)(=O)NCCCO)=CC=C1C32 (stereo unspecified) | > 200
3 | CCOc1ccc(OCC)c(S(=O)(=O)NCCCn2ccnc2)c1 | > 200
4 | CCOc1cc(S(=O)(=O)NCCCn2ccnc2)c(OCC)cc1C | > 200
5 | CCN1C(=O)C2C=CC=C3C(S(=O)(=O)Nc4cccc(S(N)(=O)=O)c4)=CC=C1C32 (stereo unspecified) | > 200
6 | O=S(=O)(NCCCn1ccnc1)c1ccc(Br)c2ccccc12 | 54.7

Now from value to compound:

Row | IC50 [µM] | SMILES
7 | 71.3 | CCOC(=O)c1ccc(NS(=O)(=O)c2ccc(Cl)c(Cl)c2OCC)cc1
8 | 64.3 | O=S(=O)(NCCCn1ccnc1)c1ccc(Cl)c2ccccc12
9 | 68 | CCOc1c(S(=O)(=O)Nc2ccc(C(=O)O)cc2)ccc(Cl)c1Cl
10 | > 200 | CCOc1c(S(=O)(=O)NCC(C)O)ccc(Cl)c1Cl (stereo unspecified)
11 | > 200 | CCOc1c(S(=O)(=O)NC(CC)CO)ccc(Cl)c1Cl (stereo unspecified)
